Screens from PubChem.
INS-1E GSIS act: GLuc luminescence reporter in INS-1E cells, primary screen for activators of glucose-dependent secretion of insulin. INS-1E GLuc reporter insulin secretion, 2-3 h. activation, % at 16.6 µM. 0.61% of 370,000 active. AID 743287, 2014;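 active means lowest replicate activation of at least 40%, so every replicate reaches that level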
ERp5 inh: inhibitors of ERp5-driven insulin aggregation, primary screen, biochemical, turbidity, absorbance 650 nm, single point. 90 min. inhibition, % at 9.99 µM. 0.05% of 350,000 active. AID 651711, 2012;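 active means mean replicate inhibition above about 25%, with every replicate also reaching it, limit read from the data, passing the limit was not always enough; inconclusive means only one of those two criteria met; inactive means neither criterion met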
HIV Env fusion: inhibitors of HIV-1 Env-driven cell-cell fusion, primary screen, HeLa-JRFL effector, CEM21 target cells, luciferase | 1.1% of 360,000 active | AID 651610, 2012 | inhibition, % at 12.3 µM;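 active means mean replicate inhibition score of at least 50 and every replicate individually at or above 50; inconclusive means only one of the two criteria met; inactive means mean below 50 and not all replicates reaching 50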
FN deposit inh: inhibitors of fibronectin matrix deposition, primary screen, AH1F cells, Alexa488-fibronectin fluorescence, plate reader | inhibition, % at 12.6 µM | 0.086% of 350,000 active | AH1F fibroblasts, overnight;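 active means mean inhibition across replicates of 30% or more, regardless of how many single replicates reach that level; inconclusive means mean under 30% yet at least half of replicates reach 30%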
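material = AH1F fibroblast monolayer depositing Alexa488-labelled fibronectin into matrix | amount = 10000 AH1F cells/well | buffer or medium = DMEM plus 2% serum, read in PBS | incubation = 1 h cell adhesion before compound, then overnight fibronectin incubation | detection = fluorescence at 485 nm excitation, 525 nm emission | evaluation = percent inhibition as loss of matrix-bound fibronectin fluorescence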
PDI inh: inhibitors of human PDI, primary screen, biochemical, turbidity, single point, plate reader | PDI insulin aggregation turbidity, A650, 90 min | inhibition, % at 10 µM | 0.052% of 350,000 active;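 active means mean inhibition across replicates of 30% or more, whatever share of single replicates reach that level; inconclusive means mean inhibition below 30% while every single replicate reaches 30%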
Target sequence (P07237 whole entry, looked up): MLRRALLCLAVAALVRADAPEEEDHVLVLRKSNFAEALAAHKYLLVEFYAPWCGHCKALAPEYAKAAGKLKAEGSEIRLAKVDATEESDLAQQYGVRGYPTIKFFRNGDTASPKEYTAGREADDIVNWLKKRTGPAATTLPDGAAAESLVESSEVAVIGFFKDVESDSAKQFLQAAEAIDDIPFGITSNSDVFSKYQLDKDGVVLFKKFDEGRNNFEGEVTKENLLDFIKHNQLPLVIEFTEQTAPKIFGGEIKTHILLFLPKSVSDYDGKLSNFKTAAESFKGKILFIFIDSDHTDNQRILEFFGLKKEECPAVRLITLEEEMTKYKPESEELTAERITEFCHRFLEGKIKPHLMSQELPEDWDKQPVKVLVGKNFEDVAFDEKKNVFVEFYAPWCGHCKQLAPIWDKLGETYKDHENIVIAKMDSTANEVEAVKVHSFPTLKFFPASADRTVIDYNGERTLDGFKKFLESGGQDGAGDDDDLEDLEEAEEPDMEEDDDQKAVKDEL
Of the large screens only hits and unclear results are named; the others gave an inactive call; [ ] = remark or other dose. Shown are actives, neighbours in structure and some others; about 1.4% of the full set was active somewhere.

O=C(Nc1ccccc1)N1C[C@H]2[C@@H](c3ccccc31)[C@H](CO)N2C(=O)Cc1ccccn1	none (no result: HIV Env fusion, FN deposit inh, PDI inh)
C[C@H](CO)N1C[C@H](C)[C@H](CN(C)Cc2ccccc2)OCCCC[C@H](C)Oc2ccc(NC(=O)Nc3cccc4ccccc34)cc2C1=O	HIV Env fusion 113.8[16.7 µM] (no result: PDI inh)
Cc1noc(C)c1NC(=O)N(C)C[C@@H]1Oc2ccc(NC(=O)Cc3ccccc3)cc2C(=O)N([C@@H](C)CO)C[C@H]1C	none (no result: FN deposit inh, PDI inh)
COc1cccc(C(=O)Nc2ccc3[nH]c(=O)[nH]c3c2)c1OC	HIV Env fusion 60.1
COc1ccccc1NC(=O)N[C@H]1CC[C@@H](CCNS(=O)(=O)c2ccccc2)O[C@@H]1CO	none (no result: FN deposit inh, PDI inh)
COc1cc(/C=N/NC(=O)C(C)n2nnc3ccccc32)ccc1O (stereo not given)	INS-1E GSIS act 52.8 (no result: ERp5 inh, HIV Env fusion, FN deposit inh)
O=C(Nc1ccc2c(c1)[C@H]1C[C@H](CC(=O)N3CCCCC3)O[C@@H](CO)[C@H]1O2)Nc1ccccc1F	none (no result: PDI inh)
COc1cccc(NC(=O)c2cccc(OC)c2OC)c1	none (no result: INS-1E GSIS act, ERp5 inh)
O=C(Nc1cc(C(F)(F)F)ccc1N1CCCCC1)c1cccc([N+](=O)[O-])c1	HIV Env fusion 98 (no result: INS-1E GSIS act, ERp5 inh, FN deposit inh)
Cc1cccc(N2C(=O)N3[C@H](c4ccc(Br)cc4)[C@@H]4C(=O)N(C(C)(C)C)C(=O)[C@@H]4[C@]3(C)C2=O)c1	HIV Env fusion 112 (no result: FN deposit inh)
Cc1ccc(-c2ccc3c(c2)O[C@H](CN(C)Cc2ccncc2)[C@@H](C)CN([C@@H](C)CO)S3(=O)=O)cc1	HIV Env fusion 91[16.7 µM] (no result: PDI inh)
CC(=O)N1N=C(c2ccc(Br)cc2)OC1(C)CC(=O)Nc1ccccc1 (stereo not given)	INS-1E GSIS act 57.4 (no result: ERp5 inh)
CCCc1ccc(-c2ccc(/C=C/C(=O)O)cc2)nc1	HIV Env fusion 61
O=C1C=CN(C2OC(CO)C(O)C2O)C(=O)C1 (stereo not given)	HIV Env fusion 65.3 (no result: FN deposit inh)
COC(=O)c1c(-c2ccsc2)sc2ccc(-c3cc(OC)c(OC)c(OC)c3)cc12	HIV Env fusion 59.2
COc1ccccc1-c1nnc2n1N=C(c1ccc(O)c(O)c1)CS2	none (no result: INS-1E GSIS act, ERp5 inh, HIV Env fusion, FN deposit inh)
Nc1cc(=O)[nH]c(SCCSc2ccccc2F)n1	none
C/C(=N/NC(=O)c1ccc(Br)s1)c1cccnc1	none (no result: FN deposit inh)
CC(C)C[C@H](NC(=O)c1nc[nH]c1C(=O)NC1CCN(C(=O)OC(C)(C)C)CC1)C(=O)OC(C)(C)C	INS-1E GSIS act 346.1
C/C(=N/NC(=O)c1ccc(Br)s1)c1ccncc1	INS-1E GSIS act 49.9 (no result: FN deposit inh)
Cc1cc(C)c(CN2CCN(C(=O)Cn3cnc4c(NCc5ccccc5)ncnc43)CC2)c(C)c1	HIV Env fusion 87 (no result: FN deposit inh)
CO[C@H]1CN(C)C(=O)c2cc(NC(=O)C3CCC3)ccc2OC[C@H](C)N(Cc2ccncc2)C[C@@H]1C	none (no result: PDI inh)
COc1ccc(C#Cc2cnc3c(c2)C(=O)N([C@@H](C)CO)C[C@H](C)[C@H](CN(C)CC2CCCC2)O3)cc1	none (no result: INS-1E GSIS act, FN deposit inh, PDI inh)
O=C(Nc1nc2cc3c(cc2s1)OCCO3)c1cccc(N2C(=O)CCC2=O)c1	none (no result: INS-1E GSIS act, PDI inh)
Clc1ccc2c(c1)C(C1=NCCN1)c1ccccc1CS2 (stereo not given)	HIV Env fusion 113 (no result: ERp5 inh)
COc1cc(NC2c3ccccc3C(=O)N2Cc2ccc3c(c2)OCO3)cc(OC)c1OC (stereo not given)	HIV Env fusion 87 (no result: PDI inh)
CCc1nnc(NC(=O)[C@@H](NC(=O)c2cccc(S(=O)(=O)N(CC)CC)c2)C(C)C)s1	HIV Env fusion 70.4 (no result: ERp5 inh)
Cc1cc(O)c(-c2cc(O)c(C)cc2O)cc1O	FN deposit inh 37
COc1ccc(/C=N/NC(=O)C(C)n2nnc3ccccc32)cc1OC (stereo not given)	none (no result: INS-1E GSIS act, ERp5 inh, HIV Env fusion, FN deposit inh)
C=CC[n+]1c(-c2ccccc2)csc1NC(C)(C)C	none
O=C(C[C@H]1C[C@@H]2c3cc(NS(=O)(=O)c4ccc(F)cc4)ccc3O[C@@H]2[C@H](CO)O1)NCc1ccc(-c2ccccc2)cc1	none (no result: PDI inh)
CC(C)CCOP(=O)(c1ccccc1)c1ccccc1	INS-1E GSIS act 64 (no result: ERp5 inh, HIV Env fusion, FN deposit inh)
COc1cc(CNC(C)c2ccccc2)cc(Cl)c1OCC(=O)Nc1ccccc1 (stereo not given)	HIV Env fusion 70.8
CCN(c1ccc(OC)cc1)S(=O)(=O)c1cc(-c2cc(C)no2)ccc1C(C)C	none
CO[C@@H]1CN(C)C(=O)c2cc(NC(=O)C3CC3)ccc2OC[C@H](C)NC[C@H]1C	none (no result: HIV Env fusion, PDI inh)
